Assay results: ChEMBL document CHEMBL2331122, “Cytotoxic polyketide derivatives from the South China Sea sponge Plakortis simplex” (J Nat Prod, 2013)
Counter-ions that a name gives are not always drawn.

Key:
[1] = tested on: K562; test: Cytotoxicity against human K562 cells after 72 hrs by MTT assay; assay type: functional, cell-based; conditions: K562, 72 h
How it was run: (§1)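 Human tumour cells plated 24 h ahead, then exposed continuously to a range of compound concentrations for 72 h. Viability read by MTT. Adriamycin served as positive control. Three independent experiments, each in triplicate.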

[2] = tested on: Bel-7402; test: Cytotoxicity against human Bel7402 cells after 72 hrs by MTT assay; assay type: functional, cell-based; conditions: Bel-7402, 72 h
How it was run: (§2)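 Human tumour cells plated 24 h ahead, then exposed continuously to a range of compound concentrations for 72 h. Viability read by MTT. Adriamycin served as positive control. IC50 is the concentration giving 50% inhibition of control growth. Three independent experiments, each in triplicate.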

[3] = tested on: HeLa; test: Cytotoxicity against human HeLa cells after 72 hrs by MTT assay; assay type: functional, cell-based; how it was run: as §2
[4] = tested on: A549; test: Cytotoxicity against human A549 cells after 72 hrs by MTT assay; assay type: functional, cell-based; conditions: A549, 72 h; how it was run: as §1
[5] = molecular target: Hepatocyte growth factor receptor (Homo sapiens) (UniProt P08581); test: Inhibition of c-Met (unknown origin) at 10 uM after 60 mins by ELISA relative to control
Sequence of Hepatocyte growth factor receptor (Homo sapiens) (P08581 whole entry): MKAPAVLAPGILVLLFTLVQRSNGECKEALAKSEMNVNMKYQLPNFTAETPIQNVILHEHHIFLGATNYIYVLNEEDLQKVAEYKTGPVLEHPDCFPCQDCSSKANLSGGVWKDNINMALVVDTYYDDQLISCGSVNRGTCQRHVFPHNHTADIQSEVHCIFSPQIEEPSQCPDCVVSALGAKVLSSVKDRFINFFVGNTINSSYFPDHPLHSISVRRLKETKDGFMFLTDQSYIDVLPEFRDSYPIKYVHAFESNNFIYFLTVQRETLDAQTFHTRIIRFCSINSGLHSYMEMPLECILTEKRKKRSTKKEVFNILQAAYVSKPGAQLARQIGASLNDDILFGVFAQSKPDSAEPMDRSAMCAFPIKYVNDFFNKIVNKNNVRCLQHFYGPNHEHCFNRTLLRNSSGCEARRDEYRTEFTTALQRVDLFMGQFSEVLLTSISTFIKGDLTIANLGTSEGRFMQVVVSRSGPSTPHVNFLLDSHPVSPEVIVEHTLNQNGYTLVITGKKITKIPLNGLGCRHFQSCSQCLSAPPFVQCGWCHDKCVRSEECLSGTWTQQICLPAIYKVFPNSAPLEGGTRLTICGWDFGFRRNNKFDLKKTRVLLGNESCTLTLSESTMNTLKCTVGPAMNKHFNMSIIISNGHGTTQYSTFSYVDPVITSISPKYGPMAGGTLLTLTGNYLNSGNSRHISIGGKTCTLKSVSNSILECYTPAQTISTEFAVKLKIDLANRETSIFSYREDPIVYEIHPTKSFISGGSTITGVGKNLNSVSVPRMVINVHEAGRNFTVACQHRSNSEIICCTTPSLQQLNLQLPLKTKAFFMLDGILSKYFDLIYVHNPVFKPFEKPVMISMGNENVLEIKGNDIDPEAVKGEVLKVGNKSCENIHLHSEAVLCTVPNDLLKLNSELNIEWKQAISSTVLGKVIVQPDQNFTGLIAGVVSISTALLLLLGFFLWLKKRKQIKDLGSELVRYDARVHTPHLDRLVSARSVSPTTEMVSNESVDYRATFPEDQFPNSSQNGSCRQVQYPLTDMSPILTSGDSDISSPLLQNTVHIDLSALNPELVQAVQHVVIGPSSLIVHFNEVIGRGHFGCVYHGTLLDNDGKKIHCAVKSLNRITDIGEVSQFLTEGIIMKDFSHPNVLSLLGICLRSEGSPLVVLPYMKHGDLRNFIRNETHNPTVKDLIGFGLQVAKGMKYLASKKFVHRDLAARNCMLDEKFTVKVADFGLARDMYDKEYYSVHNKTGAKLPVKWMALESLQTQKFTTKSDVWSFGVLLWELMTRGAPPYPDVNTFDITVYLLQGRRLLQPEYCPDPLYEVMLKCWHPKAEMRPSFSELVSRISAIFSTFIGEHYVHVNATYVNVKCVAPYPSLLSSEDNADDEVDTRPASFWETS
How it was run: (§3)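 ELISA tyrosine kinase assay. Compounds added in DMSO (1% v/v), which was also the negative control; SU11274 (1 μM) was the positive control. Reaction run 60 min at 37 °C. pTyr detected by PY99 plus HRP anti-mouse IgG (30 min, 37 °C), developed with OPD/H2O2, read at 490 nm. Percent inhibition calculated.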

[6] = molecular target: Hepatocyte growth factor receptor (Homo sapiens) (UniProt P08581); test: Inhibition of c-Met (unknown origin) at 1 uM after 60 mins by ELISA relative to control; how it was run: as §3

| SMILES | IC50 [1] [µM] | IC50 [2] [µM] | IC50 [3] [µM] | IC50 [4] [µM] | inhibition [5] [%] | inhibition [6] [%] |
| --- | --- | --- | --- | --- | --- | --- |
| CCCC[C@H](CC)C[C@]1(CC)C=C(CC)/C(=C/C(=O)OC)O1 | 5.3 | > 100 | 4.2 | > 100 | – | – |
| CC/C=C/[C@H](CC)C[C@]1(CC)C=C(CC)/C(=C/C(=O)OC)O1 | 0.8 | > 100 | 2.6 | > 100 | – | – |
| COc1cccc2c1C(=O)c1c(O)c3c(c(O)c1C2=O)C[C@@](O)(C(=O)CO)C[C@@H]3O[C@H]1C[C@H](N)[C@H](O)[C@H](C)O1 [DOXORUBICIN HYDROCHLORIDE] | – | – | 0.6 | – | – | – |
| CCCCC(C)Cc1cc(CC)c(CC(=O)O)o1 (configuration not stated) [PLAKORSIN D] | > 100 | > 100 | > 100 | > 100 | – | – |
| CCCCC(C)C[C@]1(CC)O[C@H]1[C@]1(CC)C=CC(=O)O1 (some centres not stated) [PLAKORTOXIDE A] | > 50 | > 100 | 31.5 | > 100 | – | – |
| CCCCC(CC)C[C@]1(CC)O[C@H]1[C@]1(CC)C=CC(=O)O1 (some centres not stated) [PLAKORTOXIDE B] | > 100 | > 100 | > 50 | > 100 | – | – |
| CCCCC(C)C/C(=C\[C@@]1(CC)OC(=O)C[C@@H]1O)CC (some centres not stated) [SIMPLEXOLIDE B] | 2.2 | > 100 | 4.7 | > 100 | – | – |
| CCCCC(C)C/C(=C/[C@@]1(CC)OC(=O)C[C@@H]1O)CC (some centres not stated) [SIMPLEXOLIDE E] | 49.2 | > 100 | 31.2 | > 100 | – | – |
| CC/C=C/[C@H]1C[C@](O)(CC)[C@@H]([C@]2(CC)OC(=O)C[C@@H]2O)[C@@H]1C [SIMPLEXTONE C] | 19.4 | > 100 | 29 | 40.4 | 57.4 | 34.3 |
| CCC[C@@H]1[C@@H](C)C[C@](O)(CC)[C@H]1[C@]1(CC)OC(=O)C[C@@H]1O [SIMPLEXTONE D] | > 100 | > 100 | > 50 | > 100 | – | – |
| CCCCC(C)CC(O)(/C=C(/CC)[C@@H](O)CC(=O)OC)CC (some centres not stated) [WOODYLIDE A] | 23.8 | > 100 | 15.5 | 29.3 | – | – |
| CCCCC(CC)CC(O)(/C=C(/CC)[C@@H](O)CC(=O)OC)CC (some centres not stated) [WOODYLIDE B] | 20 | > 100 | 15.9 | 23.6 | – | – |
